Assay results: ChEMBL document CHEMBL1156469 (2007)
Calls of active or inactive are those of the source. The calls are words filed in the database; no cut-off is given here.

What was measured:
MG-63 [1] = assay: Increase in osteocalcin mRNA levels in human MG63 cells at 1 uM after 72 hrs by RT-PCR; format: functional, cell-based
In short: (§1)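 Cells treated with 1 μm for 72 h; osteocalcin and osteopontin mRNA by RT-PCR, 30 cycles (95/52/72 °C, 1 min each), ethidium bromide–stained agarose gels; repeated at least twice from at least two cDNA preparations.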

MC3T3-E1 [2] = assay: Increase in osteopontin mRNA levels in mouse MC3T3-E1 cells at 1 uM after 72 hrs by RT-PCR; format: functional, cell-based; in short: as §1
Osteoblast [3] = assay: Effect on bone morphogenetic protein 3 gene expression in rat primary osteoblast cells assessed as expression ratio of treated to untreated control by microarray analysis; format: functional
Osteoblast [4] = assay: Effect on MAD homolog 1 gene expression in rat primary osteoblast cells assessed as expression ratio of treated to untreated control by microarray analysis; format: functional
Osteoblast [5] = assay: Effect on matrix metalloprotease 2 gene expression in rat primary osteoblast cells assessed as expression ratio of treated to untreated control by microarray analysis; format: functional
In short: (§2)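 Resveratrol-treated and vehicle-treated primary osteoblasts were profiled on a mouse osteogenesis-focused cDNA array (GEArray Q series) built to track gene expression during osteogenic differentiation. Each gene's signal in treated cells was expressed as a ratio to untreated control.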

MCF7 = assay: Antitumor activity against human MCF7 cells xenografted in SCID mouse orthotropic model assessed as inhibition of 17beta estradiol-induced tumor weight at 10 mg/kg for 2 days; format: functional; design: scale not given: the % may be the effect or the level left
In short: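 Tumor cells were inoculated orthotopically into the mammary fat pad of 6-week-old female SCID mice. […] Tumor volume was calculated as LW2/2. Tumor formation was scored as mice with tumors per total (20 per group), and tumor weight as mean ± S.D. Groups were compared by one-way ANOVA with LSD post-hoc comparisons.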

Osteoblast [6] = assay: Effect on bone morphogenetic protein 1 gene expression in rat primary osteoblast cells assessed as expression ratio of treated to untreated control by microarray analysis; format: functional
Osteoblast [7] = assay: Effect on bone morphogenetic protein 6 gene expression in rat primary osteoblast cells assessed as expression ratio of treated to untreated control by microarray analysis; format: functional
Osteoblast [8] = assay: Inhibition of TNF-alpha-induced apoptosis in rat primary osteoblast cells after 24 hrs by flow cytometry; format: functional, cell-based
In short: (§3)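 Cells washed in PBS, held 30 min in 0.5% Triton X-100/PBS/0.05% RNase A, then propidium iodide (50 μg/ml) added and kept on ice 15–30 min. Apoptosis is the hypodiploid fraction below the G0/G1 peak, by flow cytometry. Run in triplicate and repeated on three occasions.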

MG-63 [9] = assay: Increase in osteocalcin levels in human MG63 cells at 1 uM after 72 hrs by ELISA; format: functional, cell-based
In short: (§4)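 Cells treated with 1 μm for 72 h; osteocalcin or osteopontin in culture medium by sandwich ELISA, HRP-streptavidin/TMB, 450 nm; percent change versus untreated control.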

Rattus norvegicus = assay: Increase in serum ALP activity in ovariectomized Wistar rat dosed orally after 10 weeks; format: functional, organism-based
In short: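 Female Wistar rats sham-operated or ovariectomized, fed compound orally every 2 days at indicated doses; femur/tibia BMD by DEXA under ketamine (87 mg/kg)/xylazine (13 mg/kg) anesthesia and serum ALP measured 10 weeks after surgery; n = 8/group, means ± S.D.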

Osteoblast [10] = assay: Effect on runt related transcription factor 2 gene expression in rat primary osteoblast cells assessed as expression ratio of treated to untreated control by microarray analysis; format: functional; in short: as §2
[11] = Reversal of induction in nuclear translocation of ERalpha in mouse MC3T3-E1 cells transfected with dominant-negative mutant Src expression vector at 1 uM; format: functional, cell-based
In short: (§5)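 Src phosphorylation, ERα nuclear translocation and BMP-2 protein analysed by Western blot with ECL detection. Three independent experiments.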

Osteoblast [12] = assay: Increase in osteocalcin levels in rat primary osteoblast cells at 1 uM after 72 hrs by ELISA; format: functional, cell-based; in short: as §4
Osteoblast [13] = assay: Effect on tumor necrosis factor gene expression in rat primary osteoblast cells assessed as expression ratio of treated to untreated control by microarray analysis; format: functional
In short: (§6)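 GEArray Q series Mouse Osteogenesis cDNA array profiling osteogenic-differentiation genes in treated versus vehicle-treated primary osteoblasts.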

[14] = biological target: Alkaline phosphatase (Rattus norvegicus) (UniProt Q9JKS8); assay: Increase in ALP activity in rat primary osteoblast cells at 0.1 to 10 uM after 7 days; format: cell-based
Alkaline phosphatase (Rattus norvegicus), sequence (Q9JKS8 as listed by the source): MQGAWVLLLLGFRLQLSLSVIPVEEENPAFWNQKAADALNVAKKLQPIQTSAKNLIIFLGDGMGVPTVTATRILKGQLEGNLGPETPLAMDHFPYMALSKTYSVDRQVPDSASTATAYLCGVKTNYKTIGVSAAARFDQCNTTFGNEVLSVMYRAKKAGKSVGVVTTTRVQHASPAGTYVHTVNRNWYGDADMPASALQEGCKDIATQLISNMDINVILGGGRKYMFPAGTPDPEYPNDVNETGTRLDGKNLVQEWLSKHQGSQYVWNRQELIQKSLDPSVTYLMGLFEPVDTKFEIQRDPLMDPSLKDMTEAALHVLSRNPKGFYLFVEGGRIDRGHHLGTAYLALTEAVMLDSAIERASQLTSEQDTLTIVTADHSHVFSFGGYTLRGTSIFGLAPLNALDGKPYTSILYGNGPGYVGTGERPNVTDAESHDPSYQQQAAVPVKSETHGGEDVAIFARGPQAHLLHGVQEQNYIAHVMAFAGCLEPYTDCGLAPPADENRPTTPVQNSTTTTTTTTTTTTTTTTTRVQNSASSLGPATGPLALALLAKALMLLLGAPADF

MG-63 [15] = assay: Increase in proliferation of human MG63 cells at 0.1 to 10 uM after 24 hr by flow cytometry; format: functional, cell-based
Osteoblast [16] = assay: Effect on bone morphogenetic protein 5 gene expression in rat primary osteoblast cells assessed as expression ratio of treated to untreated control by microarray analysis; format: functional
MC3T3-E1 [17] = assay: Inhibition of etoposide-induced apoptosis in mouse MC3T3-E1 cells after 24 hrs by flow cytometry; format: functional, cell-based; in short: as §3
[18] = biological target: Proto-oncogene tyrosine-protein kinase Src (Mus musculus) (UniProt P05480); assay: Increase in Src kinase phosphorylation in mouse MC3T3-E1 cells at 1 uM; format: cell-based
Proto-oncogene tyrosine-protein kinase Src (Mus musculus), sequence (P05480 2-535 limits assumed): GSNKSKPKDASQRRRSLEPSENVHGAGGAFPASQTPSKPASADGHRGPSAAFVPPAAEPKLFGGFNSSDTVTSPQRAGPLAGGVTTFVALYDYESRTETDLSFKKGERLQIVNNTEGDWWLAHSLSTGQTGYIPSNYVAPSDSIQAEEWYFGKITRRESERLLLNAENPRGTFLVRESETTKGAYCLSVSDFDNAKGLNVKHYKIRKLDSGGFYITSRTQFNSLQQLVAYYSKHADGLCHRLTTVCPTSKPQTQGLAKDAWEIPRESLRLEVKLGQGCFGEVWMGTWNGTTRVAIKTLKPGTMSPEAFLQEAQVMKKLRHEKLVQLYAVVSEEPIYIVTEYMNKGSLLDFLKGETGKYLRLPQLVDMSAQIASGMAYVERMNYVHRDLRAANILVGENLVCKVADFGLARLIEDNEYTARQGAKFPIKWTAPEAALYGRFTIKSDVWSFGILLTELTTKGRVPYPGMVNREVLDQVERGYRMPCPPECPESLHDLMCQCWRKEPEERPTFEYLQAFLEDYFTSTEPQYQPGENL
In short: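 MC3T3-E1 cells, with or without DN-Src vector (3 μg) or PP2 (10 μm), treated ± 1 μm; Src phosphorylation by Western blot; three independent experiments.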

[19] = biological target: Proto-oncogene tyrosine-protein kinase Src (Mus musculus) (UniProt P05480); assay: Reversal of increase in Src kinase phosphorylation in mouse MC3T3-E1 cells at 1 uM in presence of PP2; format: cell-based; in short: as §5
T47D = assay: Reduction in anchorage-independent colony formation of human T47D cells at 1 uM by soft agar colony forming assay; format: functional, cell-based
In short: (§7)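 Seeded in 0.35% noble agar in DMEM/10% FBS over a 0.7% agar bed. Colonies of at least 50 μm counted after 3 weeks under a dissecting microscope, six replicates per treatment. Three separate experiments.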

[20] = biological target: Forkhead box protein O3 (Homo sapiens) (UniProt O43524); assay: Inhibition of IGF-induced FOXO3a phosphorylation at Thr32 residue in human MDA-MB-231 cells by Western blot; format: cell-based
Forkhead box protein O3 (Homo sapiens), sequence (O43524 whole entry): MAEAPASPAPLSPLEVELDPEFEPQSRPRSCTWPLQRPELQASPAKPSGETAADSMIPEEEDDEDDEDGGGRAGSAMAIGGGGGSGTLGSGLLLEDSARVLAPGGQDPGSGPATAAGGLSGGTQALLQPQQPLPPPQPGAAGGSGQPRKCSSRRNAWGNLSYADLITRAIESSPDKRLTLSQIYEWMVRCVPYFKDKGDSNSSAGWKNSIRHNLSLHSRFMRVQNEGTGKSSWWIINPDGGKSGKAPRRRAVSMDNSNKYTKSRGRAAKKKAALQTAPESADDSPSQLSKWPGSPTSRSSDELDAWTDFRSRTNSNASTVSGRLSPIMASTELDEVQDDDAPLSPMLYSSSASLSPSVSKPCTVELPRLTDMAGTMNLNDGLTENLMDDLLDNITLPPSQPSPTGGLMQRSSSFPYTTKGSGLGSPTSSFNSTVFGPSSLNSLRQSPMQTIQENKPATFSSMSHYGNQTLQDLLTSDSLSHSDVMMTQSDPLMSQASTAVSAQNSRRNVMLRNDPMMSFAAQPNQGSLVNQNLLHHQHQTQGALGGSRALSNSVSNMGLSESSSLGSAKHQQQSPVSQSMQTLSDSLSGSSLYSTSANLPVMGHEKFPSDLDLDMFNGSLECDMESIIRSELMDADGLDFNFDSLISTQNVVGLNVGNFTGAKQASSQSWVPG
In short: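 MDA-MB-231 breast cancer cells, control or resveratrol-treated, then exposed or not to IGF. Lysates resolved by SDS-PAGE, transferred to nitrocellulose, probed with specific primary and secondary antibodies, and detected by ECL. Membranes stripped and reprobed where indicated.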

Osteoblast [21] = assay: Effect on procollagen 3 alpha 1 gene expression in rat primary osteoblast cells assessed as expression ratio of treated to untreated control by microarray analysis; format: functional; in short: as §2
Osteoblast [22] = assay: Increase in osteopontin mRNA levels in rat primary osteoblast cells at 1 uM after 72 hrs by RT-PCR; format: functional, cell-based; in short: as §1
Osteoblast [23] = assay: Effect on vascular endothelial growth factor A gene expression in rat primary osteoblast cells assessed as expression ratio of treated to untreated control by microarray analysis; format: functional; in short: as §6
Osteoblast [24] = assay: Effect on procollagen 4 alpha 6 gene expression in rat primary osteoblast cells assessed as expression ratio of treated to untreated control by microarray analysis; format: functional; in short: as §2
Osteoblast [25] = assay: Effect on procollagen 1 alpha 1 gene expression in rat primary osteoblast cells assessed as expression ratio of treated to untreated control by microarray analysis; format: functional; in short: as §2
Osteoblast [26] = assay: Effect on fibroblast growth factor 2 gene expression in rat primary osteoblast cells assessed as expression ratio of treated to untreated control by microarray analysis; format: functional
MDA-MB-231 = assay: Reduction in anchorage-independent colony formation of human MDA-MB-231 cells at 1 uM by soft agar colony forming assay; format: functional, cell-based; in short: as §7
MC3T3-E1 [27] = assay: Increase in osteocalcin levels in mouse MC3T3-E1 cells at 1 uM after 72 hrs by ELISA; format: functional, cell-based; in short: as §4

With `Oc1ccc(/C=C/c2cc(O)cc(O)c2)cc1` [RESVERATROL] the Activity (MG-63 [1]) was “Active”, the Activity (MC3T3-E1 [2]) was “Active” and the Ratio (Osteoblast [3]) was 0.27. The Ratio (Osteoblast [4]) was 3.24, the Ratio (Osteoblast [5]) was 0.46 and the Activity (MCF7) was 54.6%. For the same compound, the Ratio (Osteoblast [6]) was 1.5, the Ratio (Osteoblast [7]) was 3.38 and the Activity (Osteoblast [8]) was “Active”. The Activity (MG-63 [9]) was “Active”, the Activity (Rattus norvegicus) was “Dose-dependent effect” and the Ratio (Osteoblast [10]) was 3.26. For the same compound, the Activity [11] was “Active”, the Activity (Osteoblast [12]) was “Active” and the Ratio (Osteoblast [13]) was 0.46. For the same compound, the Activity [14] was “Active”, the Activity (MG-63 [15]) was “Active” and the Ratio (Osteoblast [16]) was 0.97. The Activity (MC3T3-E1 [17]) was “Active”, the Activity [18] was “Active” and the Activity [19] was “Active”. The Activity (T47D) was “Active”, the Activity [20] was “Active” and the Ratio (Osteoblast [21]) was 4.41. The Activity (Osteoblast [22]) was “Active”, the Ratio (Osteoblast [23]) was 0.44 and the Ratio (Osteoblast [24]) was 3.689. For the same compound, the Ratio (Osteoblast [25]) was 9.67, the Ratio (Osteoblast [26]) was 2.76 and the Activity (MDA-MB-231) was “Active”. For the same compound, the Activity (MC3T3-E1 [27]) was “Active”.
